# Columns and labels:
# [1] = target: Platelet-derived growth factor receptor (Mus musculus, UniProt P05622+P26618); assay: Inhibition against of platelet-derived growth factor receptor (PDGFr)
# [2] = target: Proto-oncogene tyrosine-protein kinase Src (Mus musculus, UniProt P05480); assay: Inhibition of mouse c-Src tyrosine kinase
# [3] = target: Fibroblast growth factor receptor (Mus musculus, UniProt P21803+Q03142+P16092+Q61851); assay: Inhibition of mouse fibroblast growth factor receptor tyrosine kinase (FGFr); type: protein assay
# [4] = target: T1, Platelet-derived growth factor receptor (PDGFr) (Rattus norvegicus, UniProt P20786+Q05030); assay: Inhibition of PDGF-stimulated Platelet-derived growth factor receptor autophosphorylation in rat aortic vascular smooth muscle cells (RAVSMCs) after 2 hr
# [5] = target: T1, Platelet-derived growth factor receptor (PDGFr); assay: Inhibition of PDGF-stimulated Platelet-derived growth factor receptor autophosphorylation in C6 rat glioma cells after 2 hr; type: cell-based
# DU-145 [6] = assay: Delay between treated (T) and control (C) DU-145 cell tumors reaching 750 mg at 48 mg/kg peroral dose, days 16-20,23-27,30-34 administration; type: functional; details: route oral
# Method in brief: (§1)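 Nude mice (18-22 g), randomized, implanted sc in the right axilla on day 0 with tumor fragments maintained by serial passage in nude mice. Tumors were C6 rat glioma, NIH 3T3 transfected with human PDGF ββ, or DU-145 prostate. At least 6 mice per group, 12 controls. Oral dosing by average cage weight on the stated days.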
# C6 [7] = assay: Inhibition of rat C6 glioma cell proliferation in sulforhodamine B assay; type: functional, cell-based
# Method in brief: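 C6 rat glioma cells cultured 4 days with a range of compound concentrations; growth read by sulforhodamine B staining, giving IC50.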
# C6 [8] = assay: Net reduction in C6 glioma cell tumor burden after 40 mg/kg peroral dose, days 1-15 administration; type: functional; details: route oral
# Method in brief: (§2)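 Tumor lines (C6 rat glioma; NIH 3T3 fibroblasts transfected with human PDGF-ββ; DU-145 prostatic adenocarcinoma) were kept by serial passage in nude mice. Randomized nude mice weighing 18-22 g received sc tumor fragments in the right axilla on day 0, with at least 6 per treated group and 12 controls. Oral dosing was based on average cage weight. Net cell kill is given as log10.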
# C6 [9] = assay: Ratio of treated/control C6 glioma cell tumor mass at 40 mg/kg peroral dose, days 1-15 administration; type: functional; details: route oral
# Method in brief: (§3)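 Nude mouse sc axillary tumor-fragment xenografts implanted on day 0 (6-8 treated, 12 controls), with oral dosing on the stated schedule. T/C = median treated tumor mass / median control tumor mass × 100%, on the last therapy day.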
# [10] = Compound was tested for maximum observed concentration in three male Wistar rats at a single 5 mg/kg oral gavage dose; type: ADME, organism-based; parameters: dose 5 mg/kg, route oral; details: rat, in vivo
# Method in brief: (§4)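 Single 5 mg/kg oral gavage dose given to three male Wistar rats, in 17% PEG 400/83% methylcellulose (0.5%). Heparinized plasma was taken by jugular vein cannula from 0 to 48 h; lower limit of quantitation was 10 ng/mL. Noncompartmental analysis: t1/2 = 0.693/λz (log-linear terminal regression); AUC by trapezoidal rule, extrapolated to infinity.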
# C6 [11] = assay: C6 glioma 3-day proliferation followed by soft agar growth without treatment; type: functional, cell-based; details: Rattus norvegicus, C6, 72 h
# Method in brief: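 C6 rat glioma cells exposed to a range of compound concentrations for 3 days in culture, then cloned in soft agar with drug removed. IC50 derived.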
# Mus musculus [12] = assay: Net reduction in PDGF-transfected cell tumor burden after 20 mg/kg peroral dose, days 1-15 administration; type: functional; details: route oral; method in brief: as §2
# [13] = Compound was tested for apparent terminal phase elimination half life in three male Wistar rats at a single 5 mg/kg oral gavage dose; type: ADME, organism-based; parameters: dose 5 mg/kg, route oral; details: rat, in vivo; method in brief: as §4
# Mus musculus [14] = assay: Ratio of treated/control PDGF-transfected cell tumor mass at 20 mg/kg peroral dose, days 1-15 administration; type: functional; details: route oral; method in brief: as §3
# [15] = Compound was tested for time to reach Cmax in three male Wistar rats at a single 5 mg/kg oral gavage dose.; type: ADME, organism-based; parameters: dose 5 mg/kg, route oral; details: rat, in vivo; method in brief: as §4
# Mus musculus [16] = assay: Delay between treated (T) and control (C) PDGF-transfected cell tumors reaching 750 mg at 20 mg/kg peroral dose, days 1-15 administration; type: functional; details: route oral; method in brief: as §1
# C6 [17] = assay: Weight change after 40 mg/kg peroral dose, days 1-15 treatment of C6 glioma cell tumor; type: functional; details: route oral; method in brief: as §1
# C6 [18] = assay: Delay between treated (T) and control (C) C6 glioma cell tumors reaching 750 mg at 40 mg/kg peroral dose, days 1-15 administration; type: functional; details: route oral; method in brief: as §1
# C6 [19] = assay: C6 glioma 3-day proliferation followed by soft agar growth with continuous treatment; type: functional, cell-based; details: Rattus norvegicus, C6, 72 h
# Method in brief: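 C6 rat glioma cells exposed to a range of compound concentrations for 3 days in culture, then cloned in soft agar with drug kept present throughout colony growth. IC50 derived.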
# DU-145 [20] = assay: Net reduction in DU-145 cell tumor burden after 48 mg/kg peroral dose, days 16-20,23-27,30-34 administration; type: functional; details: route oral; method in brief: as §2
# Rattus norvegicus [21] = assay: Compound was tested for area under concentration -time curve from time 0 to time infinity in three male Wistar rats at a single 5 mg/kg oral gavage dose; type: ADME, organism-based; parameters: dose 5 mg/kg, route oral; details: in vivo; method in brief: as §4
# DU-145 [22] = assay: Ratio of treated/control DU-145 cell tumor mass at 48 mg/kg peroral dose, days 16-20, 23-27, 30-34 administration; type: functional; details: route oral; method in brief: as §3
# Mus musculus [23] = assay: Weight change after 20 mg/kg peroral dose, days 1-15 treatment of PDGF-transfected cell tumor; type: functional, organism-based; parameters: dose 20 mg/kg; method in brief: as §1
# Rattus norvegicus [24] = assay: Compound was tested for area under concentration -time curve from time 0 to time of last detectable concentration in three male Wistar rats at a single 5 mg/kg oral gavage dose; type: ADME, organism-based; parameters: dose 5 mg/kg, route oral; details: in vivo; method in brief: as §4
# DU-145 [25] = assay: Weight change after 48 mg/kg peroral dose, days 16-20,23-27,30-34 treatment of DU-145 cell tumor
# Rattus norvegicus [26] = assay: Compound was tested for area under concentration -time curve from time 0 to time infinity in three male Wistar rats at a single 5 mg/kg oral gavage dose.; type: ADME, organism-based; parameters: dose 5 mg/kg, route oral; details: in vivo; method in brief: as §4
# Proto-oncogene tyrosine-protein kinase Src, sequence (P05480 2-535 limits assumed): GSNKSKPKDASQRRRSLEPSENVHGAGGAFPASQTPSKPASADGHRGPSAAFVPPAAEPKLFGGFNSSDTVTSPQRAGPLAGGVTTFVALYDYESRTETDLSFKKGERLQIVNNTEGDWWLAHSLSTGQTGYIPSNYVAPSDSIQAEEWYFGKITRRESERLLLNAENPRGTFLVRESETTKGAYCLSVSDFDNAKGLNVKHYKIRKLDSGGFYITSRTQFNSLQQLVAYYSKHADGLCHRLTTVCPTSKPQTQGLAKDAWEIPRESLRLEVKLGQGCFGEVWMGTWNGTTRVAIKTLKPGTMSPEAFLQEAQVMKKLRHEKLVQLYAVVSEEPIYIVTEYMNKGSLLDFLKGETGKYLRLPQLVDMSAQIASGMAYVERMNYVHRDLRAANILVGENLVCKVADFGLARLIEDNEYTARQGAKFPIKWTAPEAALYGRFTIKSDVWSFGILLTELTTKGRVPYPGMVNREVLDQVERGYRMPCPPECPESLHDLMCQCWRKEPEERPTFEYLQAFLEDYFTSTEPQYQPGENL
compound,measurement,setting,value
Cn1c(=O)c(-c2ccsc2)cc2cnc(N)nc21,IC50,[1],24400 nM
same,IC50,[2],> 50000 nM
same,IC50,[3],> 50000 nM
CCCn1c(=O)c(-c2c(Cl)cccc2Cl)cc2cnc(N)nc21,IC50,[1],1200 nM
same,IC50,[2],630 nM
same,IC50,[3],510 nM
Cn1c(=O)c(-c2ccsc2)cc2cnc(Nc3ccncc3)nc21,IC50,[1],480 nM
same,IC50,[2],1700 nM
same,IC50,[3],22600 nM
CCn1c(=O)c(-c2ccccc2)cc2cnc(Nc3ccccc3)nc21,IC50,[1],180 nM
same,IC50,[2],1800 nM
same,IC50,[3],1500 nM
same,IC50,[4],4.6 nM
same,IC50,[5],> 25 nM
Cn1c(=O)c(-c2c(Cl)cccc2Cl)cc2cnc(N)nc21,IC50,[1],3800 nM
same,IC50,[2],260 nM
same,IC50,[3],1300 nM
CCN(CC)CCOc1ccc(Nc2ncc3cc(-c4ccsc4)c(=O)n(C)c3n2)cc1,IC50,[1],54 nM
same,IC50,[2],210 nM
same,IC50,[3],2900 nM
same,IC50,[4],54 nM
CN(C)CCCn1c(=O)c(-c2c(Cl)cccc2Cl)cc2cnc(N)nc21,IC50,[1],1800 nM
same,IC50,[2],50 nM
same,IC50,[3],880 nM
CCn1c(=O)c(-c2ccsc2)cc2cnc(Nc3ccccc3)nc21,IC50,[1],410 nM
same,IC50,[2],41000 nM
same,IC50,[3],> 50000 nM
same,IC50,[5],> 25 nM
Cn1c(=O)c(-c2ccc(-c3ccccc3)cc2)cc2cnc(Nc3ccccc3)nc21,IC50,[1],> 50000 nM
same,IC50,[2],> 50000 nM
same,IC50,[3],> 50000 nM
CCN(CC)CCOc1ccc(Nc2ncc3cc(-c4ccccc4)c(=O)n(C)c3n2)cc1,IC50,[1],42 nM
same,IC50,[2],140 nM
same,IC50,[3],350 nM
CCN(CC)CCOc1ccc(Nc2ncc3cc(-c4ccccc4)c(=O)n(CC)c3n2)cc1,T-C,DU-145 [6],11.4 days
same,IC50,C6 [7],1200 nM
same,Net log cell kill,C6 [8],-0.3
same,T/C,C6 [9],0%
same,Cmax,[10],78.3 ng/mL
same,IC50,C6 [11],150 nM
same,Net log cell kill,Mus musculus [12],-1.2
same,half-life,[13],6.65 h
same,T/C,Mus musculus [14],1%
same,Tmax,[15],2.67 h
same,IC50,[1],31 nM
same,IC50,[2],31 nM
same,IC50,[3],88 nM
same,T-C,Mus musculus [16],6.9 days
same,Weight change,C6 [17],-0.7 g
same,T-C,C6 [18],9.6 days
same,IC50,C6 [19],120 nM
same,Net log cell kill,DU-145 [20],-0.4
same,AUC,Rattus norvegicus [21],828 ng·h/mL
same,T/C,DU-145 [22],40%
same,IC50,[5],3 nM
same,Weight change,Mus musculus [23],Weight gain
same,AUC,Rattus norvegicus [24],525 ng·h/mL
same,Weight change,DU-145 [25],Weight gain
Nc1ncc2cc(-c3c(Cl)cccc3Cl)c(=O)n(Cc3ccccc3)c2n1,IC50,[1],4200 nM
same,IC50,[2],160 nM
same,IC50,[3],1400 nM
Nc1ncc2cc(-c3c(Cl)cccc3Cl)c(=O)n(Cc3ccncc3)c2n1,IC50,[1],1200 nM
same,IC50,[2],630 nM
Nc1ncc2cc(-c3c(Cl)cccc3Cl)c(=O)n(CCCO)c2n1,IC50,[1],1100 nM
same,IC50,[2],180 nM
same,IC50,[3],370 nM
CCn1c(=O)c(-c2c(Cl)cccc2Cl)cc2cnc(N)nc21,IC50,[1],980 nM
same,IC50,[2],160 nM
Cn1c(=O)c(-c2ccccc2)cc2cnc(Nc3ccncc3)nc21,IC50,[1],320 nM
same,IC50,[2],470 nM
same,IC50,[3],4700 nM
CCN(CC)CCOc1ccc(Nc2ncc3cc(-c4c(Cl)cccc4Cl)c(=O)n(CC)c3n2)cc1,IC50,[1],150 nM
same,IC50,[2],17 nM
same,IC50,[3],30 nM
CC(C)Cn1c(=O)c(-c2c(Cl)cccc2Cl)cc2cnc(N)nc21,IC50,[1],1600 nM
same,IC50,[2],890 nM
same,IC50,[3],500 nM
Cn1c(=O)c(-c2ccsc2)cc2cnc(Nc3ccccc3)nc21,IC50,[1],800 nM
same,IC50,[2],8100 nM
same,IC50,[3],> 50000 nM
Nc1ncc2cc(-c3c(Cl)cccc3Cl)c(=O)n(CCCOCc3ccccc3)c2n1,IC50,[1],6800 nM
same,IC50,[2],1400 nM
same,IC50,[3],3200 nM
CNc1ncc2cc(-c3ccsc3)c(=O)n(C)c2n1,IC50,[1],> 50000 nM
same,IC50,[2],> 50000 nM
same,IC50,[3],> 50000 nM
CCn1c(=O)c(-c2ccccc2)cc2cnc(Nc3ccncc3)nc21,IC50,C6 [7],7200 nM
same,Cmax,[10],730 ng/mL
same,IC50,C6 [11],13200 nM
same,half-life,[13],3.72 h
same,Tmax,[15],1.5 h
same,IC50,[1],74 nM
same,IC50,[2],410 nM
same,IC50,[3],1100 nM
same,IC50,C6 [19],4900 nM
same,IC50,[5],58 nM
same,AUC,Rattus norvegicus [26],5240 ng·h/mL
same,AUC,Rattus norvegicus [24],4760 ng·h/mL
Cn1c(=O)c(-c2cccs2)cc2cnc(Nc3ccccc3)nc21,IC50,[1],950 nM
same,IC50,[2],> 50000 nM
same,IC50,[3],> 50000 nM
Cn1c(=O)c(-c2ccccc2)cc2cnc(Nc3ccccc3)nc21,IC50,[1],290 nM
same,IC50,[2],2400 nM
same,IC50,[3],5000 nM
COC(=O)Cn1c(=O)c(-c2c(Cl)cccc2Cl)cc2cnc(N)nc21,IC50,[1],5000 nM
same,IC50,[2],340 nM
same,IC50,[3],1700 nM
CC(C)(C)OC(=O)Cn1c(=O)c(-c2c(Cl)cccc2Cl)cc2cnc(N)nc21,IC50,[1],7200 nM
same,IC50,[2],560 nM
same,IC50,[3],1700 nM
Nc1ncc2cc(-c3c(Cl)cccc3Cl)c(=O)n(CC(=O)O)c2n1,IC50,[1],> 50000 nM
same,IC50,[2],> 50000 nM
same,IC50,[3],7900 nM
CCCCn1c(=O)c(-c2c(Cl)cccc2Cl)cc2cnc(N)nc21,IC50,[1],1200 nM
same,IC50,[2],330 nM
same,IC50,[3],580 nM

# Reference: ChEMBL document CHEMBL1131615, “Synthesis and tyrosine kinase inhibitory activity of a series of 2-amino-8H-pyrido[2,3-d]pyrimidines: identification of potent, selective platelet-derived growth factor receptor tyrosine kinase inhibitors” (J Med Chem, 1998)
